The source made the active and inactive calls. The calls are words filed in the database; no cut-off is given here.

One may read the ED50 as the dose that gives a 50% effect, or the effect in half of the subjects.

Series [1] concerns Rattus norvegicus. The series can be described thus: Anticonvulsant activity in albino Sprague-Dawley rat assessed as protection against scMet-induced seizures at 50 mg/kg, po after 15 mins. It is filed as functional. The essentials: (§1)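 Male Sprague-Dawley albino rats (100-150 g) were given the compound orally as a suspension in 0.5% methylcellulose. Seizures were induced by subcutaneous pentylenetetrazol, dissolved in 0.9% saline as a 2.82% solution. The read-out was animals protected over animals tested.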

In series [2] the test system is Mus musculus. The series can be described thus: Neurotoxicity in CF1 albino mouse at 30 mg/kg, ip after 0.5 hrs. It is filed as toxicity, organism-based. The arrangement: dose 30 mg/kg, route intraperitoneal. Particulars: in vivo. In a few lines:
(§2)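 Male CF no. 1 albino mice (18-25 g) received a single ip dose as a suspension in 0.5% methylcellulose. The read-out was the number of animals showing neurotoxicity (minimal motor impairment) over the number tested.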

For series [3], the system named is Rattus norvegicus. The series is described as follows: Anticonvulsant activity in albino Sprague-Dawley rat assessed as protection against scMet-induced seizures at 25 mg/kg, po. It is filed as functional, organism-based. The arrangement: dose 25 mg/kg. In a few lines:
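Oral dosing of male Sprague-Dawley rats (100-150 g) with compound in 0.5% methylcellulose. Convulsant challenge given subcutaneously as a 2.82% pentylenetetrazol solution in 0.9% saline. Groups of about 8 rats per dose. For quantitation, doses spanning 0% to 100% protection were fitted by probit analysis to give ED50 with 95% confidence interval.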

Series [4] concerns Mus musculus. The series is described as follows: Neurotoxicity in CF1 albino mouse at 300 mg/kg, ip after 4 hrs. Type of series: toxicity, organism-based. The arrangement: dose 300 mg/kg, route intraperitoneal. As to conditions: in vivo. In a few lines: as §2
Series [5] concerns Rattus norvegicus. The series is described as follows: Anticonvulsant activity in po dosed albino Sprague-Dawley rat assessed as protection against maximal electroshock-induced seizures. It is filed as functional. (Protection in the maximal electroshock model is a classic sign of anticonvulsant action.)
For series [6], the system named is Mus musculus. The series is described as follows: Anticonvulsant activity in CF1 albino mouse assessed as protection against scMet-induced seizures at 30 mg/kg, ip after 4 hrs. It is filed as functional, organism-based. The arrangement: dose 30 mg/kg. The essentials:
(§3)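 Adult male CF no. 1 albino mice (18-25 g) dosed intraperitoneally with compound suspended in 0.5% methylcellulose (0.01 mL/g). Convulsant challenge given subcutaneously as a 0.85% pentylenetetrazol solution in 0.9% saline. Read-out is animals protected over animals tested, with neurotoxicity scored in parallel.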

For series [7], the system named is Rattus norvegicus. The series is described as follows: Anticonvulsant activity in albino Sprague-Dawley rat assessed as protection against maximal electroshock-induced seizures at 100 mg/kg, po. Type of series: functional, organism-based. The arrangement: dose 100 mg/kg. In a few lines:
(§4)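 Adult male Sprague-Dawley albino rats (100-150 g) dosed orally with compound suspended in 0.5% methylcellulose (0.04 mL per 10 g). Maximal electroshock challenge at the stated time. Protection is scored in 25% steps as the fraction of animals protected, with neurotoxicity recorded in parallel.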

Series [8] concerns Rattus norvegicus. The series is described as follows: Anticonvulsant activity in albino Sprague-Dawley rat assessed as protection against maximal electroshock-induced seizures at 50 mg/kg, po after 1 hr. Type of series: functional. The essentials: as §4
Series [9] has as its system Mus musculus. The series can be described thus: Anticonvulsant activity in CF1 albino mouse assessed as protection against 32 mA-current-induced seizure at 130 mg/kg, ip by 6Hz psychomotor seizure test. Type of series: functional, organism-based. More on the design: dose 130 mg/kg. In a few lines: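 6 Hz psychomotor seizure test in male CF no. 1 mice, with compound given ip as a 0.5% methylcellulose suspension. Groups of 8 animals per dose. The 32 mA test used 25, 70 and 130 mg/kg; the 44 mA test used 25, 50, 75 and 100 mg/kg. ED50 and 95% confidence interval were obtained by probit analysis.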

The test system of series [10] is Rattus norvegicus. The series can be described thus: Neurotoxicity in albino Sprague-Dawley rat at 50 mg/kg, po. It is filed as toxicity, organism-based. More on the design: dose 50 mg/kg, route oral. As to conditions: in vivo. The essentials:
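Neurotoxicity was scored in male Sprague-Dawley albino rats (100-150 g) dosed orally with a suspension in 0.5% methylcellulose. The read-out was the fraction of animals showing neurotoxicity (minimal motor impairment).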

Series [11] has as its system Mus musculus. The series is described as follows: Anticonvulsant activity in CF1 albino mouse assessed as protection against scMet-induced seizures at 50 mg/kg, ip. It is filed as functional, organism-based. More on the design: dose 50 mg/kg. In a few lines: as §3
Series [12] relates to Mus musculus. The series can be described thus: Anticonvulsant activity in CF1 albino mouse assessed as protection against scMet-induced seizures at 100 mg/kg, ip after 0.5 hrs. Type of series: functional, organism-based. More on the design: dose 100 mg/kg. The essentials:
as §3

For series [13], the species on record is Rattus norvegicus. The series is described as follows: Protective index, ratio of TD50 for albino Sprague-Dawley rat to ED50 for scMet-induced albino Sprague-Dawley rat seizure model. Type of series: functional. The essentials: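 Protective index is the rat TD50 (minimal motor impairment) divided by the ED50 in the MES or sc pentylenetetrazol test. Male Sprague-Dawley rats were dosed orally in 0.5% methylcellulose, and both values came from probit analysis.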

Series [14] has as its system Mus musculus. The series is described as follows: Teratogenic effect in VPA-induced SWV mouse assessed as number of fetuses with neural tube deffects at 671 mg/kg, ip administered on morning of day 8 of gestation. The arrangement: dose 671 mg/kg, route intraperitoneal. It is filed as toxicity, organism-based. As to conditions: in vivo. The essentials:
(§5)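 Inbred SWV mouse strain highly susceptible to VPA-induced neural tube defects. Each dam received a single ip injection on gestation day 8.5, dosed within 1.8-4.2 mmol/kg, against a control of 25% aqueous Cremophor EL. Groups were compared with the control, and with the matched VPA sodium-salt dose, by Fisher's exact test (p < 0.05).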

Series [15] has as its system Mus musculus. The series can be described thus: Anticonvulsant activity in CF1 albino mouse assessed as protection against scMet-induced seizures at 100 mg/kg, ip after 4 hrs. It is filed as functional, organism-based. More on the design: dose 100 mg/kg. In a few lines:
as §3

Series [16] is filed under the species Mus musculus. The series is described as follows: Protective index, ratio of TD50 for CF1 albino mouse to ED50 for 32 mA current-induced CF1 albino mouse seizure model. Type of series: functional. The essentials: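 Protective index is the mouse TD50 (minimal motor impairment) divided by the 6 Hz test ED50 at 32 or 44 mA. Male CF no. 1 mice were dosed ip in 0.5% methylcellulose, and values came from probit analysis.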

Series [17] relates to Mus musculus. The series can be described thus: Neurotoxicity in CF1 albino mouse assessed as minimal motor impairment at 60 mg/kg, ip. As to conditions: in vivo. It is filed as toxicity, organism-based. More on the design: dose 60 mg/kg, route intraperitoneal. The essentials:
as §2

The subject of series [18] is Mus musculus. The series can be described thus: Anticonvulsant activity in CF1 albino mouse assessed as protection against maximal electroshock-induced seizures at 30 mg/kg, ip after 0.5 hrs. More on the design: dose 30 mg/kg. Type of series: functional, organism-based. The essentials: (§6)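 Adult male CF no. 1 albino mice (18-25 g). Test compound suspended in 0.5% methylcellulose and given intraperitoneally at 0.01 mL/g body weight. Maximal electroshock challenge at the stated time. Read-out is the number of animals protected over the number tested; neurotoxicity is scored in parallel.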

Series [19] deals with Mus musculus. The series can be described thus: Teratogenic effect in SWV mouse assessed as live fetuses at 502 mg/kg, ip administered on morning of day 8 of gestation. Type of series: toxicity, organism-based. More on the design: dose 502 mg/kg, route intraperitoneal. As to conditions: in vivo.
In series [20] the test system is Rattus norvegicus. The series is described as follows: Anticonvulsant activity in albino Sprague-Dawley rat assessed as protection against scMet-induced seizures at 50 mg/kg, po after 4 hrs. It is filed as functional. The essentials: as §1
Series [21] deals with Mus musculus. The series can be described thus: Anticonvulsant activity in CF1 albino mouse assessed as protection against maximal electroshock-induced seizures at 100 mg/kg, ip after 0.5 hrs. Type of series: functional, organism-based. The arrangement: dose 100 mg/kg. In a few lines: as §6
Series [22] concerns Mus musculus. The series can be described thus: Teratogenic effect in SWV mouse assessed as number of implants at 336 mg/kg, ip administered on morning of day 8 of gestation. It is filed as toxicity, organism-based. The arrangement: dose 336 mg/kg, route intraperitoneal. Particulars: in vivo. The essentials: as §5

Turning to `CC1(C)C(C)(C)C1(F)C(N)=O`, the Activity with Rattus norvegicus [1] was 100%; with Mus musculus [2] it was “Non-toxic”; in the series on Mus musculus [4], “Non-toxic”; in the series on Mus musculus [6], “Non-toxic”; with Rattus norvegicus [10], “Not Active”; in the series on Mus musculus [12], “Toxic”. Moreover, the Activity with Mus musculus [14] was 0; with Mus musculus [15], “Non-toxic”; in the series on Mus musculus [17], “Non-toxic”; in the series on Mus musculus [18] it was “Non-toxic”; in the series on Mus musculus [19], 73.2%; in the series with Rattus norvegicus [20] it was 50%. For the same compound, the Activity result with Mus musculus [21] is “Non-toxic”; in the series with Mus musculus [22] it was 112. In addition, the result in the series with Rattus norvegicus [3], in the series on Mus musculus [9] and with Mus musculus [11] was Active. Further, the ED50 in the series with Rattus norvegicus [5] is greater than 100 mg/kg. Besides, the outcome with Rattus norvegicus [7] and in the series with Rattus norvegicus [8] was inactive. Further, the PI in the series listed under Rattus norvegicus [13] came to 20; in the series listed under Mus musculus [16], 2.1.

These data come from ChEMBL document CHEMBL1153988 (J Med Chem, 2009).
